CXCR6 inh: CXCR6 (human) receptor inhibition; O00574; CHO-K1 PathHunter CXCR6 beta-arrestin, luminescence; inhibition, % at 20 µM; 360,000 compounds, 0.36% hits; in the data active = inhibition above about 34%, passing the limit was not always enough;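 note: antagonist mode with CXCL16 agonist at 10 nM final; 0% = 10 nM CXCL16 with DMSO and 100% = unstimulated wells without agonist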
Target sequence (O00574 whole entry, looked up): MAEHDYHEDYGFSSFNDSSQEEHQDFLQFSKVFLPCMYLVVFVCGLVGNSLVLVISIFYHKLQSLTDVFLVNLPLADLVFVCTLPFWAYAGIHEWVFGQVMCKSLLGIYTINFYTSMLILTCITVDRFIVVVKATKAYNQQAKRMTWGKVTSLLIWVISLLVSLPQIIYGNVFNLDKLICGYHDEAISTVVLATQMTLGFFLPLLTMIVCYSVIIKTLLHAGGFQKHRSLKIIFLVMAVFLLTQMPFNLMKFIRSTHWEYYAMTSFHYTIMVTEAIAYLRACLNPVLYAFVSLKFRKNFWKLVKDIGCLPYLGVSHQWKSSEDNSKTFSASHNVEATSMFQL
EBI2 block: blocks human EBI2 receptor beta-arrestin signaling; EBI2 beta-arrestin recruitment, luminescence, 7a,25-OHC stimulated; P32249; 360,000 compounds, 0.81% hits; inhibition, % at 5 µM; in the data active = inhibition above about 38%;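 note: enzyme fragment complementation signal reports receptor beta-arrestin coupling in cells; 0% = agonist plus DMSO wells and 100% = wells without agonist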
CCR6 antag: blocks CCL20-driven beta-arrestin recruitment at human CCR6 | P51684 | CHO-K1 CCR6 PathHunter beta-arrestin, luminescence, CCL20-stimulated | inhibition, % at 20 µM | 340,000 compounds, 0.49% hits | AID 493098;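 active = compounds whose inhibition of the agonist-driven luminescence signal at 20 µM reaches about 50%, limit read from the data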;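 note: cells stimulated with CCL20 at 14 nM final; plate controls were DMSO with CCL20 for no effect and DMSO without agonist for full effect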
APJ antag: antagonists of human APJ apelin receptor; P35414; CHO-K1 APJ beta-arrestin complementation, luminescence; inhibition, % at 20 µM; 330,000 compounds, 0.32% hits;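 active = inhibition above about 40% at 20 µM, limit read from the data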;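 note: cells challenged with 10 nM apelin-13 agonist together with compound; plate controls were apelin-13 plus DMSO wells for no effect and DMSO wells lacking apelin-13 for full effect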
APJ ag: APJ receptor agonism. activation, % at 20 µM. 330,000 compounds, 0.11% hits. CHO-K1 APJ PathHunter beta-arrestin, luminescence; 0% DMSO wells, 100% apelin. P35414;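 active = activation more than six SD over the plate average, tested at 20 µM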;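 note: 0% = DMSO alone and 100% = apelin-13 at 10 nM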
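Incubation: overnight seeding, 90 min compound at 25 °C, 1 h detection; test system: PathHunter CHO-K1 APJ (AGTRL-1) beta-arrestin reporter cells; amount: 1000 cells/well; doses: one dose, 20 µM compound, 1% DMSO; measured by: beta-gal luminescence; measure: agonist-driven arrestin binding to APJ; benchmarks: negative DMSO alone, positive Apelin-13 at 10 nM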
EBI2 conf: EBI2 (human) antagonism, single concentration confirmation; shares compounds with EBI2 block; EBI2 beta-arrestin luminescence, 7a,25-OHC antagonism; inhibition, % at 5 µM; 2,400 compounds, 29% hits;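 active = inhibition of at least 50%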
EBI2 agonist: EBI2 agonism counter-screen; 2,400 tested, under 10 active; shares compounds with EBI2 block; EBI2-expressing cells, agonist mode, luminescence, 60 min; 0% vehicle, 100% 7α,25-dihydroxycholesterol control; AID 652000; activation, % at 5 µM;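 active = activation of at least 50%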
bGal counter: counter-screen for EBI2 antagonists: E. coli beta-galactosidase inhibition. 2,400 compounds, 1% hits. purified beta-galactosidase, luminescent Galacton Star, 15 min. inhibition, % at 5 µM. shares compounds with EBI2 block;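 active = replicate-average signal at least 3 plate SD below neutral wells, shown as high inhibition, flagging enzyme-inhibiting false positives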;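 note: 0% = DMSO wells with enzyme and 100% = wells lacking enzyme; higher means stronger loss of beta-gal luminescence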
An asterisk follows results filed as active; / = not tested or not shown. Rows were chosen to be rich in hits. Some 1.5% of all compounds tested hit in one or more screens of this group.

SMILES	CXCR6 inh	EBI2 block	CCR6 antag	APJ antag	APJ ag	EBI2 conf	EBI2 agonist	bGal counter
COc1cc(/C=C/C(=O)NCC2CCCCC2)cc(OC)c1OC	10	52*	4	-28	2	40	-1	-19
CCOc1ccc(Br)cc1S(=O)(=O)Nc1ccc(C(=O)Nc2ccc(C)cc2)cc1	-21	56*	1	5	1	18	-1	-10
COc1ccc(C(=O)N2CCC(C(=O)N3CCN(c4ccccc4)CC3)CC2)cc1	11	22	15	-17	-2	/	/	/
CN1CCN(C(=O)CSc2ccc(Cl)cc2)CC1	8	47*	-11	-42	1	20	-1	-19
Cc1ccc(NC2=CC(=O)CC(c3ccc(Cl)cc3)C2)cc1 (stereo unspecified)	9	82*	1	1	-2	79*	-1	-8
CC(=O)Nc1ccc(C(=O)N2CCOCC2c2cc(C(=O)NCc3ccccc3)no2)cc1 (stereo unspecified)	5	-3	/	/	/	/	/	/
CCOC(=O)C1=C(N)N(c2ccccc2Oc2ccccc2)C(=O)C1	30	-4	12	9	0	/	/	/
CC(=O)Nc1ccc(C(=O)OCC(=O)c2ccc(S(=O)(=O)N3CCCCC3)cc2)cc1	21	7	30	-7	-9	/	/	/
CC(=O)Nc1ccc(C(=O)OCC(=O)c2ccc(C)c([N+](=O)[O-])c2)cc1	-5	-6	23	10	-5	/	/	/
O=C(c1cccc(F)c1)N1CCN(C(=O)c2cc(-c3ccc(Cl)cc3Cl)on2)CC1	10	44*	20	1	-1	28	-1	-12
COC(=O)[C@@]12C[C@@H](CC(=O)N3CCN(C(=O)C4CC4)CC3)C(=O)N(Cc3ccco3)C1=CCC(C)(C)C2	/	8	/	/	/	/	/	/
CCc1cccc(C)c1NC(=O)COC(=O)Cc1ccccc1	-6	-5	/	/	/	/	/	/
COC(=O)Cc1ccc(NC(=O)c2ccc3c(c2)C(=O)N(Cc2ccco2)C3=O)cc1	-8	52*	10	-8	-2	24	2	9
O=C1Nc2ccccc2C1=Nc1cccc(Cl)c1	6	6	7	12	0	/	/	/
N#Cc1cc2c(nc1SCC(=O)Nc1sc3c(c1C#N)CCC3)CCCC2	-7	18	-17	5	-2	/	/	/
Cc1ccc(S(=O)(=O)N2CCN(C(=O)CSc3ccc(Cl)cc3)CC2)cc1	11	92*	15	-9	-2	68*	0	7
COC(=O)c1sc(NC(=O)/C=C/c2ccccc2Cl)nc1C	4	-9	12	17	-2	/	/	/
CCN(CC)CCSc1nnc2c3cc(F)ccc3n(Cc3ccccc3)c2n1	6	56*	8	4	-2	21	0	6
CCOC(=O)C1(C)CCCN1C(=O)c1csnn1 (stereo unspecified)	-1	1	/	/	/	/	/	/
COc1ccc(OCCN2CCC(C(=O)NC(c3ccc(Cl)cc3)c3ncccc3C)CC2)cc1 (stereo unspecified)	6	55*	/	/	/	17	-2	-14
COc1ccc(NC(=O)c2ccc(OC(F)F)cc2)cc1Cl	-4	46*	15	6	-2	54*	-1	-11
O=C(/C=C/c1ccco1)N1CCN(S(=O)(=O)/C=C/c2ccccc2)CC1	-2	79*	-1	-25	3	48	3	2
COC(=O)C1CCN(C(=O)/C=C/c2ccc3c(c2)OCO3)CC1	5	57*	7	1	0	39	-1	-9
CCOC(=O)c1c(NC(=O)CS(=O)(=O)c2cn(CC)c3ccccc23)sc2c1CCCCC2	11	57*	6	20	-1	36	-1	6
O=[N+]([O-])c1ccc(Sc2ncccn2)c([N+](=O)[O-])c1	-18	-67	-15	-44	8	/	/	/
SMILES	CXCR6 inh	EBI2 block	CCR6 antag	APJ antag	APJ ag	EBI2 conf	EBI2 agonist	bGal counter
O=C(c1ccc(Cl)cc1)N1CCCC(C(=O)N2CCCCC2)C1 (stereo unspecified)	-14	-2	1	7	-2	/	/	/
O=C(OCc1nnc(-c2ccc([N+](=O)[O-])cc2)o1)C1CCN(C(=O)c2ccc(F)cc2)CC1	-4	-2	5	-87	1	/	/	/
Nc1ccccc1N=Cc1ccc(-c2cccc(Cl)c2)o1	25	42*	11	-8	9	33	-1	-8
Cc1ccc(S(=O)(=O)N2CCN(S(=O)(=O)c3cccs3)CC2)cc1	-10	6	-4	6	8	/	/	/
O=C(NCCOc1ccc(Cl)cc1)C1CCCCC1	-6	61*	11	-2	-2	30	0	11
O=C(NCc1ccccc1Cl)c1cccc2c1C(=O)c1ccc(-c3ccc(OC(F)(F)F)cc3)cc1S2(=O)=O	-4	-2	0	8	0	/	/	/
CSc1ncccc1C(=O)OCC(=O)c1ccccc1	2	-1	18	9	-4	/	/	/
COc1cc(OC)cc(C(=O)N2CCN(C(=O)c3ccc(-c4ccccc4)cc3)CC2)c1	1	89*	-6	-12	-1	67*	-1	-1
O=C(COc1ccc([N+](=O)[O-])cc1)N1CCN(c2nnc(-c3ccccc3)c3ccccc23)CC1	11	68*	6	11	-2	36	-1	13
O=C(COc1ccccc1)Nc1ccc(S(=O)(=O)Nc2ccccn2)cc1	0	-6	7	-6	2	/	/	/
CC(C)c1ccc(C(C)NCCS(=O)(=O)c2ccc(Cl)cc2)cc1 (stereo unspecified)	6	72*	12	5	-3	49	1	12
Cc1ccc(N=Nc2c(N)[nH]n3c(=O)cc(C)nc23)cc1	-1	-5	15	/	/	/	/	/
COC(=O)c1c(C)[nH]c(C(=O)OCc2csc(CC(=O)Nc3ccccc3C)n2)c1C	-12	3	14	-2	0	/	/	/
C[C@@H]1CN([C@H](C)CO)C(=O)CCCn2nncc2CO[C@@H]1CN(C)S(=O)(=O)c1cccc(F)c1	4	56*	/	/	/	27	0	5
CSc1ccc(C2=CC(=O)C[C@H](c3ccc(Cl)cc3)C2)cc1	6	67*	17	3	-4	52*	2	5
COc1ccc(C2CC(c3cccs3)=NN2C(=O)CCCC(=O)O)cc1OC (stereo unspecified)	0	2	/	/	/	/	/	/
CCOC(=O)c1c(NC(=O)COc2cccc3c2CCN(C)C3=O)sc2c1CCC2	-6	51*	-1	-13	-2	10	-2	-11

Compound activity from PubChem.
